The term pIC50 denotes the negative decadic logarithm of the IC50, by convention in mol/L. Usually pKi stands for the Ki on a negative log10 scale, so that one unit is a factor of ten. High values mean a low Ki, low ones a high Ki.

pIC50, pKi: −log10 of the molar value.

The text below walks through data of ChEMBL document CHEMBL2016504, “New saccharin derivatives as tyrosinase inhibitors” (Bioorg Med Chem, 2012).

The test system of one assay is Musa x paradisiaca. As to the kind of experiment: Competitive inhibition of banana tyrosinase using catechol as substrate by Lineweaver-Burk plot analysis. In a few lines:
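Banana PPO was partially purified: ammonium sulfate to 80% saturation, dialysis in 5 mM phosphate, then a Sepharose 4B-tyrosine-p-aminobenzoic acid affinity column eluted with 1 M NaCl, 5 mM phosphate, pH 7.0. Catechol oxidation was read as the rise in A420, in duplicate, corrected for non-enzymatic change. Ki and inhibition type came from Lineweaver–Burk 1/V vs 1/[S] plots at two inhibitor levels (0.01–0.20 mM).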

The nature of assay [1]: Inhibition of desert banana tyrosinase using p-cresol as substrate. Also noted: species or system Musa acuminata.

In turn, `Nc1ccc2c(c1)S(=O)(=O)NC2=O` displayed a Kic in the assay with Musa x paradisiaca of 13.6 µM.
For the molecule `O=C1NS(=O)(=O)c2cc(NC(=S)Nc3cc(Cl)cc(Cl)c3)ccc21`, in the assay on Musa x paradisiaca, the Kic turned out to be 13.7 µM.
In the case of `O=S(O)S(=O)(=O)O` [SODIUM METABISULFITE], in assay [1], the pIC50 was 4.19.
The same measure, in the same setting: then `O[C@@H](CS)[C@@H](O)CS` (relative stereo) [DITHIOTHREITOL], with 4.20.
`COc1cccc(NC(=O)Nc2ccc3c(c2)S(=O)(=O)NC3=O)c1` had a Kic in the assay on Musa x paradisiaca of 14.1 µM.
Take `N[C@@H](CS)C(=O)O` [CYSTEINE]: the pIC50 in assay [1] is 3.49.
On to `O=C(Nc1cccc([N+](=O)[O-])c1)Nc1ccc2c(c1)S(=O)(=O)NC2=O`, for which, in the assay on Musa x paradisiaca, the Kic is 16.9 µM.
As for `Cc1ccc(NC(=S)Nc2ccc3c(c2)S(=O)(=O)NC3=O)cc1`, the Kic in the assay with Musa x paradisiaca is 9.96 µM.
In the assay on Musa x paradisiaca, `O=C1NS(=O)(=O)c2cc(NC(=S)Nc3ccc([N+](=O)[O-])cc3)ccc21` gave a Kic of 19.5 µM.
The molecule `O=C1NS(=O)(=O)c2cc(NC(=S)Nc3ccc(Cl)cc3Cl)ccc21` registered a Kic in the assay on Musa x paradisiaca of 10.1 µM.
Still for that read-out and setting: then `O=C(Nc1ccc(F)cc1)Nc1ccc2c(c1)S(=O)(=O)NC2=O`, with 15.6 µM.
The same measure, in the same setting: then `COc1ccc(NC(=S)Nc2ccc3c(c2)S(=O)(=O)NC3=O)cc1`, with 9.81 µM; and `O=C1NS(=O)(=O)c2cc(NC(=S)Nc3ccccc3F)ccc21`, with 4.23 µM; and `O=C1NS(=O)(=O)c2cc(NC(=S)Nc3ccccc3)ccc21`, with 10.7 µM.
The molecule `O=C1NS(=O)(=O)c2cc(NC(=S)Nc3cccc(I)c3)ccc21` registered a Kic with Musa x paradisiaca of 3.95 µM.
Same read-out and setting: the figure for `O=C(Nc1ccc2c(c1)S(=O)(=O)NC2=O)Nc1ccccc1F` is 35.1 µM.
In assay [1], `O=C1O[C@H]([C@@H](O)CO)C(O)=C1O` [ASCORBIC ACID] had a pIC50 of 3.36 and a pKi of 3.28.
In turn, `COc1ccc(NC(=O)Nc2ccc3c(c2)S(=O)(=O)NC3=O)cc1` displayed a Kic in the assay on Musa x paradisiaca of 16.6 µM.
On the same count and under the same terms, then `O=C(Nc1cccc(F)c1)Nc1ccc2c(c1)S(=O)(=O)NC2=O`, with 12.1 µM.
Regarding `O=C(Nc1ccc(Cl)c(Cl)c1)Nc1ccc2c(c1)S(=O)(=O)NC2=O`, the Kic in the assay on Musa x paradisiaca came to 14.9 µM.
Molecule `O=C1NS(=O)(=O)c2cc(NC(=S)Nc3ccc(F)cc3)ccc21` showed a Kic in the assay on Musa x paradisiaca of 14.8 µM.
Consider `O=C(Nc1ccc([N+](=O)[O-])cc1)Nc1ccc2c(c1)S(=O)(=O)NC2=O`, for which the Kic in the assay with Musa x paradisiaca came out at 22 µM.
For `O=C(Nc1ccc(Cl)cc1)Nc1ccc2c(c1)S(=O)(=O)NC2=O`, the Kic in the assay on Musa x paradisiaca stood at 40.2 µM.
`Cc1ccc(NC(=O)Nc2ccc3c(c2)S(=O)(=O)NC3=O)cc1`: in the assay with Musa x paradisiaca, the Kic turned out to be 16.2 µM.
The same measure, in the same setting: then `O=C1NS(=O)(=O)c2cc(NC(=S)Nc3cccc(F)c3)ccc21`, with 11.1 µM.
The same measure, in the same setting: then `O=C(Nc1cccc(Cl)c1)Nc1ccc2c(c1)S(=O)(=O)NC2=O`, with 5.85 µM.
Still for that read-out and setting: then `O=C(Nc1ccccc1)Nc1ccc2c(c1)S(=O)(=O)NC2=O`, with 13.4 µM.
As for `O=C1NS(=O)(=O)c2cc(NC(=S)Nc3cccc(Cl)c3)ccc21`, the Kic in the assay with Musa x paradisiaca stood at 28.3 µM.
